Calls of active or inactive are those of the source. The calls are words filed in the database; no cut-off is given here.
Assays:
[1] = target: Sodium-dependent dopamine transporter (Homo sapiens) (UniProt Q01959); experiment: Inhibition of DAT receptor (unknown origin) at 100 nM
[2] = target: Sodium-dependent serotonin transporter (Homo sapiens) (UniProt P31645); experiment: Inhibition of SERT receptor (unknown origin) at 100 nM
[3] = target: Sodium-dependent noradrenaline transporter (Homo sapiens) (UniProt P23975); settings: dose 10-100 nM
[4] = target: Sodium-dependent dopamine transporter (Homo sapiens) (UniProt Q01959); experiment: Displacement of [3H]BTCP from recombinant human DAT receptor expressed in CHO cells at 10 uM incubated for 120 mins by scintillation counting method; assay type: cell-based
How it was run: (§1)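 Radioligand displacement run by a commercial provider, with test compound at 10 μM. Reported as mean ± SD of two independent measurements, each in duplicate.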

[5] = target: Sodium-dependent serotonin transporter (Homo sapiens) (UniProt P31645); experiment: Displacement of [3H]imipramine from recombinant human SERT receptor expressed in CHO cells at 10 uM incubated for 60 mins by scintillation counting method; assay type: cell-based; how it was run: as §1
[6] = Drug accumulation in C57BL/6JRJ mouse brain at 5 mg/kg, iv followed by 1 week after washout period treated at 5 mg/kg, po followed by 1 week after washout period treated at 5 mg/kg, po measured after 30 mins; assay type: ADME, organism-based; settings: in vivo, 168 h, time 1 weeks
How it was run: (§2)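 The same four C57BL/6JRJ mice (2 male, 2 female) first had i.v. and then oral PK runs, each followed by 1 week washout. They were then gavaged with 5 mg/kg in saline at 5 mL/kg. At 30 min they were decapitated under isoflurane, and blood and tissues were harvested. Tissue levels were quantified by LC-ESI-MS/MS and given as mean ± SD of four mice.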

[7] = Drug accumulation in C57BL/6JRJ mouse adrenal gland at 5 mg/kg, iv followed by 1 week after washout period treated at 5 mg/kg, po followed by 1 week after washout period treated at 5 mg/kg, po measured after 30 mins; assay type: ADME, organism-based; settings: in vivo, 168 h, time 1 weeks; how it was run: as §2
[8] = Acute toxicity in C57BL6/J mouse assessed as piloerection at 1.0 to 10 mg/kg, ip; assay type: organism-based; settings: in vivo, dose 1-10 mg/kg
How it was run: (§3)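 Male mice, 12 weeks old, were handled for 10 days and rotarod-trained before dosing. Each received 1.0 or 10 mg/kg i.p. (n = 7) or vehicle, 0.5% DMSO (n = 6), at 1% body-weight volume. Animals were held 40 min in a separate cage, then observed during rotarod, light/dark box and rectal temperature tests for signs of toxicity. Sacrifice was 1 h post-dose.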

[9] = Acute toxicity in C57BL6/J mouse assessed as hunched posture at 1.0 to 10 mg/kg, ip; assay type: organism-based; settings: in vivo, dose 1-10 mg/kg; how it was run: as §3
[10] = Acute toxicity in C57BL6/J mouse assessed as convulsions at 1.0 to 10 mg/kg, ip; assay type: organism-based; settings: in vivo, dose 1-10 mg/kg; how it was run: as §3
[11] = Acute toxicity in C57BL6/J mouse assessed as gastrointestinal distress at 1.0 to 10 mg/kg, ip; assay type: organism-based; settings: in vivo, dose 1-10 mg/kg; how it was run: as §3
[12] = AUC in C57BL/6JRJ mouse at 5 mg/kg, iv measured up to 24 hrs; assay type: ADME, organism-based; settings: in vivo
How it was run: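 C57BL/6JRJ mice, 8–9 weeks old (2 male, 2 female), received 5 mg/kg (dose based on free salt MW) in 0.9% saline at 5 mL/kg by tail-vein injection after tail warming. Tail-vein blood microsamples (<20 μL) were taken at 5, 15, 30 min and 1, 1.5, 2, 4, 8 and 24 h, quantified by MRM LC-ESI-MS/MS, and reported as mean ± SD of four mice.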

Chain of Sodium-dependent noradrenaline transporter (Homo sapiens) (P23975 whole entry): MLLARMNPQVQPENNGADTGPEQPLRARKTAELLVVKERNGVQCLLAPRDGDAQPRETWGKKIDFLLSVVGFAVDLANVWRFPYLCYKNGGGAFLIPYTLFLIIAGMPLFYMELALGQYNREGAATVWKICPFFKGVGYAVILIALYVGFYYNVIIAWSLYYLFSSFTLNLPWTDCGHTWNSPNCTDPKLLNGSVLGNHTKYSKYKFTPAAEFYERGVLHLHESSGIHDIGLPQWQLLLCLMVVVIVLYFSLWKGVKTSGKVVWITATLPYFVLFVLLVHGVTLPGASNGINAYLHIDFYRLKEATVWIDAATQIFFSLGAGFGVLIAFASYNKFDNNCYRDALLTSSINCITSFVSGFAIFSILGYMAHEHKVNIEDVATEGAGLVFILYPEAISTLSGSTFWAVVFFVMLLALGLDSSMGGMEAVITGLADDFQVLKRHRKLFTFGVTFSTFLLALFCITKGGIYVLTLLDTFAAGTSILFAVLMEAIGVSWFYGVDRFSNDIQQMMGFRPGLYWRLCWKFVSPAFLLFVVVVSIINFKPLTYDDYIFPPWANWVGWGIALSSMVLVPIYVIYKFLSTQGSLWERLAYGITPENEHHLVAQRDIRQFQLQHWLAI
Chain of Sodium-dependent serotonin transporter (Homo sapiens) (P31645 whole entry, looked up): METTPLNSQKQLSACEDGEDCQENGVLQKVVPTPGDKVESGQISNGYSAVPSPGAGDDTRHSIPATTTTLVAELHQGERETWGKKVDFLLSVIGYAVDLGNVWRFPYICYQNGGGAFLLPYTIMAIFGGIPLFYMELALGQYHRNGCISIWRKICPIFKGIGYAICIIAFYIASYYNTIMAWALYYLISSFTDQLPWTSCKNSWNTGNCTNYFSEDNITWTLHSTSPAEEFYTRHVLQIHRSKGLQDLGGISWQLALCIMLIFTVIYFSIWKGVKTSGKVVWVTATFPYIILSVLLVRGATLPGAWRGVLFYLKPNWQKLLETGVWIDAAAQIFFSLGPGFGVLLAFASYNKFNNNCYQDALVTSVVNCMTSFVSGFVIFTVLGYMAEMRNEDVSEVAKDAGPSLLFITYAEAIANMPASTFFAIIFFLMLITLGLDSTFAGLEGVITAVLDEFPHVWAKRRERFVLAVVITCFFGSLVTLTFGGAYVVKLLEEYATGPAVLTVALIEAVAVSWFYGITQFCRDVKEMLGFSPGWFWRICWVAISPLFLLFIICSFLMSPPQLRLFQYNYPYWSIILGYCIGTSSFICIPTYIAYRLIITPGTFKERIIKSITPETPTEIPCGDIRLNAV
Chain of Sodium-dependent dopamine transporter (Homo sapiens) (Q01959 whole entry): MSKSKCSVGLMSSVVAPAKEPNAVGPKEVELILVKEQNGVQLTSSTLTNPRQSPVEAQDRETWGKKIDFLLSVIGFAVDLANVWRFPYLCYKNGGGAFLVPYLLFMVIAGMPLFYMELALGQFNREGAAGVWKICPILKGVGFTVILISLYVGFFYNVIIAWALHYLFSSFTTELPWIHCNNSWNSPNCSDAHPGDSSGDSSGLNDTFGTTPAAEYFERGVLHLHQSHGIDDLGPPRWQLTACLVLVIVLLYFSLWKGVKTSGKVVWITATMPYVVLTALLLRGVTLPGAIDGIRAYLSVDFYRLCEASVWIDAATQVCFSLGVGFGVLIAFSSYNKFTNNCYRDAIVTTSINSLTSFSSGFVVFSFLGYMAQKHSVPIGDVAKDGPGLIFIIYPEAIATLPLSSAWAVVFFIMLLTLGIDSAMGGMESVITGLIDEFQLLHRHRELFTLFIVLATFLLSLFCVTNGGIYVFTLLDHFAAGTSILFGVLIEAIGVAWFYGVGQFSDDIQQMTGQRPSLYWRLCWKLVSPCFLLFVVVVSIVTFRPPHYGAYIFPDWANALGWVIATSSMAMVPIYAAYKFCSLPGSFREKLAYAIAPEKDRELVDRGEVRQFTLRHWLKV

Compound	inhibition [1]	inhibition [2]	inhibition [3]	also measured
Brc1cccc(CN2CCCC[C@H]3NCC[C@H]32)c1	Active	Active	Active	–
c1ccc(CN2CCCC[C@@H]3NCCC[C@H]32)cc1	–	–	–	Activity [4]: Active; Activity [5]: Active
Clc1cc(Cl)cc(CN2CCCC[C@H]3NCC[C@H]32)c1	Active	Active	Active	–
Clc1cccc(CN2CCCC[C@H]3NCC[C@H]32)c1	Active	Active	Active	–
Clc1ccc(CN2CCCC[C@H]3NCC[C@H]32)cc1	Active	Active	Active	–
Clc1cccc(CN2CCCC[C@H]3NCC[C@H]32)c1Cl	Active	Active	Active	–
c1ccc(CN2CCCC[C@@H]3NCCCC[C@H]32)cc1	–	–	–	Activity [4]: Active; Activity [5]: Active
Clc1ccccc1CN1CCCC[C@H]2NCC[C@H]21	Active	Active	Active	–
Fc1cccc(CN2CCCC[C@H]3NCC[C@H]32)c1	Active	Active	Active	–
c1ccc(CN2CCCC[C@H]3NCC[C@H]32)cc1	–	–	–	Drug uptake [6]: Active; Drug uptake [7]: Active; Activity [8]: Non-toxic; Activity [9]: Non-toxic; Activity [10]: Non-toxic; Activity [11]: Non-toxic; AUC [12]: 47948 ng·min/mL
c1ccc(CN2CCCC[C@H]3NCCC[C@H]32)cc1	–	–	–	Activity [4]: Active; Activity [5]: Active
